Measured values from article PMC8892239 (EFSA Journal, 2022).
Converted amounts (≈) assume the structure as drawn. Where two headings read alike, the source gives them in different places.

Key:
[1] = Stability of EQ in complete feed for chickens for fattening; format: physicochemical; settings: 50, 150 or 500 mg EQ/kg feed
[2] = ref EFSA, 2010, cited from earlier work
[3] = Stability of EQ in a vitamin/mineral premixture; format: physicochemical; settings: premixture with 5% EQ
dairy cows = experiment: 36-day feeding study with lactating cows; format: in vivo, Holstein cows; settings: up to 10× the maximum recommended level, fed for 36 days
cattle for fattening = experiment: Tolerance study in cattle for fattening; format: in vivo, male Holstein calves
[4] = Oxygen bomb method, feed for sows
soil microflora = experiment: Nitrogen Transformation Test, OECD 216
Summary of the method: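 Soil nitrogen transformation test per OECD 216, assessed on day 28. An effect was judged as deviation from control, with 25% as the criterion. A maximum variation below 15% was the validity criterion.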

Eisenia andrei = experiment: Earthworm reproduction test, OECD 222; format: in vivo; settings: 56 days, nominal
Summary of the method: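 GLP 56-day Eisenia andrei test per OECD 222. Eight nominal soil levels were used: 16, 29, 53, 95, 171, 309, 556 and 1,000 mg/kg soil DW. A solvent control was included. Four replicates per treatment, eight for the solvent control, 10 worms per replicate. Reproduction, mortality and growth were scored.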

[5] = Residues of EQ and metabolites/TPs in laying hen tissues and eggs; format: in vivo, laying hens; settings: liquid egg, control (0 mg EQ/kg feed); LOQ 2 µg/kg whole egg
Summary of the method: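 Liver, kidney, muscle and skin/fat were taken from eight hens per group after 56 days of feeding. Twelve eggs per treatment were collected: four per day on three consecutive days at the end of the study. EQ, EQDM, EQI, DHEQ, DEQ and metabolites A–C were measured. LOQs: EQ 0.5 (muscle) to 2 (other tissues) µg/kg; EQDM 0.5–1 µg/kg; EQI 1.5 µg/kg; DHEQ 0.5 µg/kg; whole egg 2 µg/kg per analyte.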

Adsorption coefficient = format: physicochemical
Summary of the method: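 Koc estimated under GLP per OECD 121 from the HPLC retention time of the test compound. Runs were done at pH 6.5 and at pH 2.5 because the compound ionises at soil-relevant pH.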

[6] = Forced degradation of EQ in compound feed; format: physicochemical
weaned piglets = experiment: Tolerance study in weaned piglets; format: in vivo
Summary of the method: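 128 piglets (Pietrain × crossbred, both sexes) entered the study at 28 days old and 8.1 kg. They were housed four per pen (two males, two females) in 32 pens and acclimatised for 6 days. Four mash diets were fed: 0, 50, 150 or 300 mg/kg feed, with eight replicate pens per diet.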

Avena sativa (oat) = experiment: Seedling emergence and seedling growth test, OECD 208; format: in vivo
Summary of the method: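 Soil was spiked with the test compound; measured concentrations were checked against nominal. From 50% emergence in controls, emergence, survival and visible phytotoxicity were recorded weekly for 21 days. At the end, emergence, survival, shoot fresh weight and visible damage were recorded. Effect concentrations were derived from dose–response curves.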

[7] = Assessment of secondary poisoning
[8] = Residues of EQ and EQDM in fish flesh; format: in vivo; settings: Atlantic salmon, oral, 50 mg EQ/kg feed
Summary of the method: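 Flesh was sampled from 15 fish per group after 90 days of feeding. The parent compound and its dimer were quantified by HPLC with fluorescence detection.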

Beagle dogs = settings: ref EFSA FEEDAP Panel, 2015, cited from earlier work
[9] = system: Skeletonema pseudocostatum; experiment: Marine algal growth inhibition test, ISO 10253:2016; format: in vivo; settings: read-out: ErC50
Summary of the method: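 Test concentrations were measured analytically at 0 and 72 h. Endpoints were expressed on the geometric mean of the measured concentrations. An EC50 was also predicted from the initially measured concentrations.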

[10] = Residues of EQ and metabolites/TPs in piglet tissues; format: in vivo; settings: piglets
[11] = system: Pacific oyster Crassostrea gigas; experiment: 24-h embryo-larval developmental test; format: in vivo; settings: initially measured concentrations
[12] = control feed (0 mg EQ/kg), 42 days, mean ± SD, LOQs as above

SMILES: CCOc1ccc2c(c1)C(C)=CC(C)(C)N2 [EQ, 6‐ethoxy‐1,2‐dihydro‐2,2,4‐trimethylquinoline]
- EQ losses ([1]; after 90 days at 40°C, 75% RH): about 80%
- EQ losses ([1]; after 90 days, ambient conditions): 30–50%
- Octanol/water partition coefficient (log Kow 25°C) ([2]; pH 5): 3.18
- Octanol/water partition coefficient (log Kow 25°C) ([2]; pH 7): 3.39
- Octanol/water partition coefficient (log Kow 25°C) ([2]; pH 9): 3.19
- EQ disappeared ([3]; 90 days at 25°C, 60% RH): About 50%
- time to a similar (about 50%) decline of EQ ([3]; at 40°C): 8 days
- effect on performance parameters (dairy cows): had no influence on the performance parameters
- margin of safety (cattle for fattening; 50 mg ethoxyquin/kg feed): 10
- gamma-glutamyl transpeptidase (cattle for fattening; 1× (50 mg/kg feed), 42 days): 22.4 µ/L
- platelet count (cattle for fattening; 1× (50 mg/kg feed), 42 days): 452000 µL⁻¹
- platelet count (cattle for fattening; 3× (150 mg/kg feed), 42 days): 394000 µL⁻¹
- platelet count (cattle for fattening; 10× (500 mg/kg feed), 42 days, p = 0.01 to the control): 264000 µL⁻¹
- protection factor ([4]; 25 mg ethoxyquin/kg feed (EQ25)): 1.50
- protection factor ([4]; 50 mg ethoxyquin/kg feed (EQ50)): 1.78
- deviation from control (soil microflora; day 28, 10.70 mg test item/kg soil DW): < 25%
- effect on soil nitrogen transformation (soil microflora; day 28, highest tested concentration 10.70 mg test item/kg soil DW): no adverse effects
- LC50 (mortality) (Eisenia andrei): 693 mg test item/kg soil DW
- NOEC for biomass (Eisenia andrei): ≥ 556 mg test item/kg soil DW
- NOEC for mortality (Eisenia andrei): 556 mg test item/kg soil DW
- NOEC for reproduction (Eisenia andrei): 171 mg test item/kg soil DW
- residue in eggs [5]: ˂ LOQ^( ^d ^)
- Koc (used for Phase II exposure assessment) (Adsorption coefficient): 331 L/kg
- Log Koc (Adsorption coefficient; pH 2.5): 1.55
- estimated Koc (Adsorption coefficient; pH 2.5): 35
- Log Koc (Adsorption coefficient; pH 6.5): 2.52
- estimated Koc (Adsorption coefficient; pH 6.5): 331
- share of the lost EQ identified as DMEQ, EQI and EQDM ([6]; H2O2): around 56%
- EQ oxidised ([6]; H2O2, after 4 h): 83%
- EQ oxidised ([6]; H2O2, spontaneously): 75%
- zootechnical parameters (weaned piglets; 50, 150 or 300 mg/kg feed, 42 days): not different from those of the control group
- margin of safety (weaned piglets; maximum use level 50 mg ethoxyquin/kg feed): at least six
- EC50, shoot fresh weight (Avena sativa (oat); 21 days): 242.2 mg/kg
- effects on seedling emergence and survival of emerged seedlings (Avena sativa (oat); up to 1,000 mg test item/kg soil DW): No adverse effects
- PECfish/PNECoral [7]: 1
- NECoral ([7]; from NOEC 80 mg/kg feed, assessment factor of 90): 0.89 mg/kg
- PECfish/PNECoral ([7]; listed as Ethoxyquin): 1.0
- concentration at 90 days [8]: 40 ng/g
- lowest NOAEL (Beagle dogs; dogs, based on hepatocellular necrosis): 2 mg/kg bw per day
- maximum potentially safe concentration in feeds for dogs (Beagle dogs): 11 mg/kg complete feed
- EC50 [9]: 3.3 µg/mL (≈ 15.2 µM)
- residue in kidney ([10]; control feed (0 mg EQ/kg), 42 days, mean ± SD, LOQs 1.5 to 2 µg EQ, EQDM, metabolite A/kg, 0.5 µg EQI/kg): ˂ LOQ^( ^b ^)
- residue in muscle [10, 12]: ˂ LOQ
- residue in subcutaneous fat [10, 12]: ˂ LOQ
- residue in muscle ([10]; feed with 50 mg EQ/kg for 42 days, LOQs 1.5 to 2 µg EQ, EQDM, metabolite A/kg, 0.5 µg EQI/kg): ˂ LOQ
- 24-h NOEC (development) [11]: 2.9 mg/L
